Laboratory results as given in ChEMBL document CHEMBL4393701, “Appendix A. dithioloquinolinethiones as new potential multitargeted antibacterial and antifungal agents: Synthesis, biological evaluation and molecular docking studies” (2019).
In brackets after ≈: the same amount, converted by molar mass.

Tests used:
[1] = tested on: Penicillium cyclopium; experiment: Antifungal activity against Penicillium verrucosum var. cyclopium food isolate after 72 hrs by microdilution technique; format: functional
Outline: (§1)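 Spores were washed off malt agar with 0.85% saline containing 0.1% Tween 80 and adjusted to about 1.0×10^5 per well. Compounds in 5% DMSO were serially diluted (0.001-1.0 mg/ml) in malt broth with inoculum. Plates were shaken at 160 rpm for 72 h at 28 °C. MIC is the lowest concentration without visible growth under a binocular microscope. Three independent experiments in duplicate.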

[2] = tested on: Pseudomonas aeruginosa; experiment: Antibacterial activity against Pseudomonas aeruginosa ATCC 27853 after 24 hrs by iodonitrotetrazolium chloride dye based microdilution method; format: functional; settings: ATCC 27853, 24 h
Outline: (§2)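 Fresh overnight cultures adjusted spectrophotometrically to 1×10^5 CFU/mL, giving 1.0×10^4 CFU per well in tryptic soy broth. Compounds were dissolved in 5% DMSO and tested at 0.001-1.0 mg/ml by serial dilution; 5% DMSO was the negative control. After 24 h at 37 °C, 0.2 mg/mL INT solution was added for 30 min at 37 °C and OD read at 655 nm. MIC is the lowest concentration giving significant growth inhibition versus the positive control. Duplicates, repeated three times.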

[3] = tested on: Salmonella typhimurium; experiment: Antibacterial activity against Salmonella typhimurium ATCC 13311 after 24 hrs by iodonitrotetrazolium chloride dye based microdilution method; format: functional, Salmonella enterica subsp. enterica serovar Typhimurium; settings: Salmonella enterica, ATCC 13311, 24 h; outline: as §2
[4] = tested on: Pseudomonas aeruginosa; experiment: Bactericidal activity against Pseudomonas aeruginosa ATCC 27853 incubated for 24 hrs followed by re-plating on tryptic soy broth; format: functional; settings: ATCC 27853, 24 h
Outline: (§3)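 Bacteria were grown in tryptic soy broth, 1.0×10^4 CFU per well, with compounds in 5% DMSO at 0.001-1.0 mg/ml for 24 h at 37 °C. Then 10 µL was subcultured into fresh TSB. MBC is the lowest concentration showing no growth after subculture, taken as 99.5% kill of the original inoculum. Duplicates, repeated three times.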

[5] = tested on: Aspergillus versicolor; experiment: Antifungal activity against Aspergillus versicolor ATCC 11730 after 72 hrs by microdilution method; format: functional; settings: ATCC 11730, 72 h; outline: as §1
[6] = tested on: Aspergillus ochraceus; experiment: Antifungal activity against Aspergillus ochraceus ATCC 12066 after 72 hrs by microdilution technique; format: functional; settings: ATCC 12066, 72 h; outline: as §1
[7] = tested on: Staphylococcus aureus; experiment: Bactericidal activity against Staphylococcus aureus ATCC 6538 incubated for 24 hrs followed by re-plating on tryptic soy broth; format: functional; settings: ATCC 6538, 24 h; outline: as §3
[8] = tested on: Listeria monocytogenes; experiment: Antibacterial activity against Listeria monocytogenes NCTC 7973 after 24 hrs by iodonitrotetrazolium chloride dye based microdilution method; format: functional; settings: NCTC 7973, 24 h; outline: as §2
[9] = tested on: Salmonella typhimurium; experiment: Bactericidal activity against Salmonella typhimurium ATCC 13311 incubated for 24 hrs followed by re-plating on tryptic soy broth; format: functional, Salmonella enterica subsp. enterica serovar Typhimurium; settings: Salmonella enterica, ATCC 13311, 24 h; outline: as §3
[10] = tested on: Aspergillus fumigatus; experiment: Antifungal activity against Aspergillus fumigatus ATCC 1022 after 72 hrs by microdilution technique; format: functional; settings: ATCC 1022, 72 h; outline: as §1
[11] = tested on: Enterobacter cloacae; experiment: Bactericidal activity against Enterobacter cloacae incubated for 24 hrs followed by re-plating on tryptic soy broth; format: functional; outline: as §3
[12] = tested on: Aspergillus niger; experiment: Antifungal activity against Aspergillus niger ATCC 6275 after 72 hrs by microdilution technique; format: functional; settings: ATCC 6275, 72 h; outline: as §1
[13] = tested on: Trichoderma viride; experiment: Fungicidal activity against Trichoderma viride IAM 5061 incubated for 72 hrs followed by sub-culturing on broth malt medium and measured after 72 hrs; format: functional; settings: IAM 5061, 72 h
Outline: (§4)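 After 72 h exposure in malt broth, 2 µL from test wells was subcultured into wells holding 100 µL broth and incubated a further 72 h at 28 °C. MFC is the lowest concentration with no visible growth, taken as 99.5% kill of the original inoculum. Three independent experiments in duplicate.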

[14] = tested on: Escherichia coli; experiment: Bactericidal activity against Escherichia coli ATCC 35210 incubated for 24 hrs followed by re-plating on tryptic soy broth; format: functional; settings: ATCC 35210, 24 h; outline: as §3
[15] = tested on: Micrococcus flavus; experiment: Antibacterial activity against Micrococcus flavus ATCC 10240 after 24 hrs by iodonitrotetrazolium chloride dye based microdilution method; format: functional; settings: ATCC 10240, 24 h; outline: as §2
[16] = tested on: Micrococcus flavus; experiment: Bactericidal activity against Micrococcus flavus ATCC 10240 incubated for 24 hrs followed by re-plating on tryptic soy broth; format: functional; settings: ATCC 10240, 24 h; outline: as §3
[17] = tested on: Staphylococcus aureus; experiment: Antibacterial activity against Staphylococcus aureus ATCC 6538 after 24 hrs by iodonitrotetrazolium chloride dye based microdilution method; format: functional; settings: ATCC 6538, 24 h; outline: as §2
[18] = Fungicidal activity against Penicillium funiculosum ATCC 36839 incubated for 72 hrs followed by sub-culturing on broth malt medium and measured after 72 hrs; format: functional; settings: Talaromyces pinophilus, ATCC 36839, 72 h; outline: as §4
[19] = Antifungal activity against Penicillium funiculosum ATCC 36839 after 72 hrs by microdilution technique; format: functional; settings: Talaromyces pinophilus, ATCC 36839, 72 h; outline: as §1
[20] = tested on: Listeria monocytogenes; experiment: Bactericidal activity against Listeria monocytogenes NCTC 7973 incubated for 24 hrs followed by re-plating on tryptic soy broth; format: functional; settings: NCTC 7973, 24 h; outline: as §3
[21] = tested on: Bacillus cereus; experiment: Bactericidal activity against Bacillus cereus clinical isolate incubated for 24 hrs followed by re-plating on tryptic soy broth; format: functional; outline: as §3
[22] = tested on: Penicillium cyclopium; experiment: Fungicidal activity against Penicillium verrucosum var. cyclopium food isolate incubated for 72 hrs followed by sub-culturing on broth malt medium and measured after 72 hrs; format: functional; outline: as §4
[23] = tested on: Penicillium ochrochloron; experiment: Fungicidal activity against Penicillium ochrochloron ATCC 9112 incubated for 72 hrs followed by sub-culturing on broth malt medium and measured after 72 hrs; format: functional; settings: ATCC 9112, 72 h; outline: as §4
[24] = tested on: Aspergillus fumigatus; experiment: Fungicidal activity against Aspergillus fumigatus ATCC 1022 incubated for 72 hrs followed by sub-culturing on broth malt medium and measured after 72 hrs; format: functional; settings: ATCC 1022, 72 h; outline: as §4
[25] = tested on: Escherichia coli; experiment: Antibacterial activity against Escherichia coli ATCC 35210 after 24 hrs by iodonitrotetrazolium chloride dye based microdilution method; format: functional; settings: ATCC 35210, 24 h; outline: as §2
[26] = tested on: Trichoderma viride; experiment: Antifungal activity against Trichoderma viride IAM 5061 after 72 hrs by microdilution technique; format: functional; settings: IAM 5061, 72 h; outline: as §1
[27] = tested on: Aspergillus ochraceus; experiment: Fungicidal activity against Aspergillus ochraceus ATCC 12066 incubated for 72 hrs followed by sub-culturing on broth malt medium and measured after 72 hrs; format: functional; settings: ATCC 12066, 72 h; outline: as §4
[28] = tested on: Penicillium ochrochloron; experiment: Antifungal activity against Penicillium ochrochloron ATCC 9112 after 72 hrs by microdilution technique; format: functional; settings: ATCC 9112, 72 h; outline: as §1
[29] = tested on: Enterobacter cloacae; experiment: Antibacterial activity against Enterobacter cloacae clinical isolate after 24 hrs by iodonitrotetrazolium chloride dye based microdilution method; format: functional; outline: as §2
[30] = tested on: Aspergillus versicolor; experiment: Fungicidal activity against Aspergillus versicolor ATCC 11730 incubated for 72 hrs followed by sub-culturing on broth malt medium and measured after 72 hrs; format: functional; settings: ATCC 11730, 72 h; outline: as §4
[31] = tested on: Bacillus cereus; experiment: Antibacterial activity against Bacillus cereus clinical isolate after 24 hrs by iodonitrotetrazolium chloride dye based microdilution assay; format: functional; outline: as §2
[32] = tested on: Aspergillus niger; experiment: Fungicidal activity against Aspergillus niger ATCC 6275 incubated for 72 hrs followed by sub-culturing on broth malt medium and measured after 72 hrs; format: functional; settings: ATCC 6275, 72 h; outline: as §4

MIC [1]	MIC [2]	MIC [3]	MIC [5]	MIC [6]	MIC [8]	MIC [10]	MIC [12]	MIC [15]	MIC [17]	MIC [19]	SMILES	MBC [4]	MBC [7]	MBC [9]	MBC [11]	MFC [13]	MBC [14]	MBC [16]	MFC [18]	MBC [20]	other results
24.3 ×10⁻² mM	30.4 µM (≈ 15 µg/mL)	30.4 µM (≈ 15 µg/mL)	12.2 ×10⁻² mM	1.62 ×10⁻² mM	30.4 µM (≈ 15 µg/mL)	4.46 ×10⁻² mM	2.23 ×10⁻² mM	30.4 µM (≈ 15 µg/mL)	30.4 µM (≈ 15 µg/mL)	3.04 ×10⁻² mM	CCOc1ccc2c(c1)-c1c(ssc1=S)C(C)(C)N2C(=O)c1ccc(Cl)c([N+](=O)[O-])c1	60.9 µM (≈ 30 µg/mL)	60.9 µM (≈ 30 µg/mL)	60.9 µM (≈ 30 µg/mL)	60.9 µM (≈ 30 µg/mL)	1.62 ×10⁻² mM	60.9 µM (≈ 30 µg/mL)	60.9 µM (≈ 30 µg/mL)	6.09 ×10⁻² mM	60.9 µM (≈ 30 µg/mL)	MBC [21]: 60.9 µM (≈ 30 µg/mL); MFC [22]: 48.7 ×10⁻² mM; MFC [23]: 1.62 ×10⁻² mM; MFC [24]: 12.2 ×10⁻² mM; MIC [25]: 30.4 µM (≈ 15 µg/mL); MIC [26]: 1.22 ×10⁻² mM; MFC [27]: 3.04 ×10⁻² mM; MIC [28]: 1.22 ×10⁻² mM; MIC [29]: 30.4 µM (≈ 15 µg/mL); MFC [30]: 24.3 ×10⁻² mM; MIC [31]: 30.4 µM (≈ 15 µg/mL); MFC [32]: 6.09 ×10⁻² mM
6.46 ×10⁻² mM	88.1 µM (≈ 30 µg/mL)	176 µM (≈ 60 µg/mL)	4.41 ×10⁻² mM	2.35 ×10⁻² mM	176 µM (≈ 59.9 µg/mL)	17.6 ×10⁻² mM	4.41 ×10⁻² mM	132 µM (≈ 44.9 µg/mL)	88.1 µM (≈ 30 µg/mL)	4.41 ×10⁻² mM	COc1cc2c(c([N+](=O)[O-])c1)NC(C)(C)c1ssc(=S)c1-2	176 µM (≈ 60 µg/mL)	176 µM (≈ 59.9 µg/mL)	352 µM (≈ 120 µg/mL)	176 µM (≈ 59.9 µg/mL)	4.41 ×10⁻² mM	176 µM (≈ 59.9 µg/mL)	176 µM (≈ 59.9 µg/mL)	8.81 ×10⁻² mM	352 µM (≈ 120 µg/mL)	MBC [21]: 88.1 µM (≈ 30 µg/mL); MFC [22]: 17.6 ×10⁻² mM; MFC [23]: 8.81 ×10⁻² mM; MFC [24]: 35.2 ×10⁻² mM; MIC [25]: 132 µM (≈ 45 µg/mL); MIC [26]: 3.23 ×10⁻² mM; MFC [27]: 4.41 ×10⁻² mM; MIC [28]: 4.41 ×10⁻² mM; MIC [29]: 88.1 µM (≈ 30 µg/mL); MFC [30]: 8.81 ×10⁻² mM; MIC [31]: 44.1 µM (≈ 15 µg/mL); MFC [32]: 8.81 ×10⁻² mM
